Results gathered from unrelated publications.
Compare with care: the assays were run in different laboratories.
Target: Cytoplasmic tyrosine-protein kinase BMX (BMX, Homo sapiens, UniProt P51813)

Compound	read-out	mode	method	tested at	quantity	value
CN(c1ccnc(CNc2nc(Nc3ccc4c(c3)CC(=O)N4)ncc2C(F)(F)F)n1)S(C)(=O)=O	cell-free assay		competition with immobilised ligand	1 µM	remaining binding	80%
Cn1c2c(c3ccc(Cl)c(Cl)c31)C(C#N)C1(CCOCC1)NC2=O (stereo not drawn)	thermal stability		DSF	10 µM	ΔTm	-0.3 °C
CCN(CC)CCNC(=O)c1c(C)[nH]c(/C=C2\C(=O)Nc3ccc(F)cc32)c1C	enzyme activity	inhibitor		10 µM	inhibition	41%
FC(F)(F)c1ccc(/C=C/c2nc(COc3ccc(CCCCn4ccnn4)cc3)co2)cc1	enzyme activity	inhibitor		0.5 µM	remaining activity	99%
Cc1ccc(C(=O)NCc2ccsc2)cc1C#Cc1cn(C(C)C)c2ncnc(N)c12	enzyme activity	inhibitor		1 µM	activity vs control	2%
CC1=C(C#N)[C@@H](c2ccc3[nH]nc(C)c3c2)C(C#N)=C(c2ccc(Cl)cc2)N1	cell-free assay		competition with immobilised ligand	1 µM	remaining binding	100%
Cc1cc(NC(=O)c2cccc3cc(-c4cccc5[nH]nc(N)c45)ccc23)ccc1F	enzyme activity	inhibitor		0.1 µM	activity vs control	108%
Nc1c(C(=O)NCc2ccc(C(=O)NCCCC3CCCCC3)cc2)cnn1-c1ccccc1	cell-free assay		competition with immobilised ligand	0.1 µM	remaining binding	100%
C=CC(=O)Nc1cc(Nc2nccc(Nc3cc(Cl)c(F)cc3C(C)(C)O)n2)c(OC)cc1N1CC[C@@H](N(C)C)C1	enzyme activity	inhibitor		1 µM	inhibition	80%
O=C1Nc2ccc(Cl)cc2C1=Cc1cc(Cl)c(O)c(Cl)c1	cell-free assay			0.5 µM	remaining signal	94.8%
Cc1ccc(NC(=O)c2ccc(C)c(C(F)(F)F)c2)cc1C#Cc1nn(C2CCC(O)CC2)c2ncnc(N)c12 (stereo not drawn)	cell-free assay			10 µM	remaining signal	-1%
Cn1cncc1C1=CN(c2ncnc3[nH]cnc23)CCS1	enzyme activity	inhibitor	radiometric	50 nM	inhibition	13.9%
Cn1c2c(c3ccc(Cl)c(Cl)c31)C(C#N)C(C)(C)NC2=O (stereo not drawn)	thermal stability		DSF	10 µM	ΔTm	-0.1 °C
COc1cc2nccc(Oc3ccc(NC(=S)NC(=O)c4ccccc4C)cc3)c2cc1OC	enzyme activity	inhibitor		0.5 µM	remaining activity	30.6%
c1ccc(N2CCN(Cc3nc4ccccc4[nH]3)CC2)nc1	cell-free assay		competition with immobilised ligand	1 µM	remaining binding	100%
O=c1cc(-c2cccc3c2Sc2ccccc2S3)oc(N2CCOCC2)c1	enzyme activity	inhibitor		0.5 µM	remaining activity	112%
Cn1c2c(Cl)c(Cl)ccc2c2cc[nH]c(=O)c21	thermal stability		DSF	10 µM	ΔTm	0 °C

Compound	read-out	mode	method	tested at	quantity	value
Nc1[nH]nc2nnc(-c3c(-c4ccccc4)nn4ccccc34)cc12	enzyme activity	inhibitor		0.5 µM	remaining activity	84.4%
CC(=O)N1CCC(c2ccc(C(=O)NC(=N)N)cc2C(F)(F)F)CC1	cell-free assay		competition with immobilised ligand	1 µM	remaining binding	100%
Cn1c2c(c3ccc(Cl)c(Cl)c31)C(C#N)C1(CCCC1)NC2=O (stereo not drawn)	thermal stability		DSF	10 µM	ΔTm	0 °C
Cc1ccc(Nc2nccc(N(C)c3ccc4c(C)n(C)nc4c3)n2)cc1S(N)(=O)=O	enzyme activity	inhibitor		0.3 µM	inhibition	8%
COc1cc2ncnc(Nc3ccc(Oc4ccccc4)cc3C)c2cc1OC	enzyme activity	inhibitor		1 µM	inhibition	35%
CCOC(=O)c1cc2cc(-c3cc(C(=O)NCc4ccc(C(=O)O)cc4)nn3C)ccc2[nH]1	cell-free assay		competition with immobilised ligand	0.1 µM	remaining binding	82%
CN(C)C1CCN(CC#Cc2nn(C3CCCC3)c3nc(NCc4ccccc4)ncc23)C1 (stereo not drawn)	enzyme activity	inhibitor	FRET	0.1 µM	inhibition	11%
CS(=O)(=O)c1cc(C2(NC(=O)c3cncc4c3cnn4-c3ccc(F)cc3)CC2)ccn1	cell-free assay		competition with immobilised ligand	1 µM	remaining binding	100%
CNC(=O)c1cc(Oc2ccc(NC(=O)Nc3ccc(Cl)c(C(F)(F)F)c3)cc2)ccn1	enzyme activity	inhibitor		0.3 µM	inhibition	-3%
CNc1cccc2cc(C(=O)Nc3ccc(C(=O)O)cc3)c(=O)[nH]c12	enzyme activity	inhibitor		10 µM	inhibition	9.1%
C[C@@H](N)[C@H]1CC[C@H](C(=O)Nc2ccncc2)CC1	enzyme activity	inhibitor		0.5 µM	remaining activity	91.2%
Cc1nccc(COC(=O)N2C[C@@H]3[C@@H](CNC(=O)c4ccc5[nH]nnc5c4)[C@@H]3C2)n1	cell-free assay		competition with immobilised ligand	1 µM	remaining binding	88%
COc1cc2c(N3CCN(C(=O)Nc4ccc(OC(C)C)cc4)CC3)ncnc2cc1OCCCN1CCCCC1	cell-free assay			0.5 µM	remaining signal	109%
N#CC1c2c([nH]c3c(Cl)c(Cl)ccc23)C(=O)NC12CCCCC2 (racemic)	thermal stability		DSF	10 µM	ΔTm	-0.1 °C
COc1cc2nccc(Oc3ccc(NC(=O)c4c5n(n(-c6ccc(F)cc6)c4=O)CCCC5)cc3)c2cc1OC	enzyme activity	inhibitor		0.1 µM	inhibition	22%
O=C1NC(=O)c2cc(Nc3ccc(F)cc3)c(Nc3ccc(F)cc3)cc21	cell-free assay			0.5 µM	remaining signal	95.3%
